Several values for one entry are separate records, joined by “and”; a condition that tells them apart may be missing. Identical values can stand only once. Activity calls are given as the source filed them. The calls are words filed in the database; no cut-off is given here. Where a SMILES comes first, the peptide text is derived from it. Bridges are numbered along the chain shown (N, C = ends). [ ]: non-standard residue; d: D form. The star is where a group is joined. X1 = CC[C@H](C)CCCCC(=O)*; dDab = NCC[C@@H](N)C(=O)O; Dab = NCC[C@H](N)C(=O)O
Assays:
Staphylococcus aureus [1] = assay: Antibacterial activity against methicillin resistant Staphylococcus aureus ATCC BAA 1556 assessed as inhibition of bacterial growth incubated for 24 hrs by CLSI based broth microdilution method; type: functional
Pseudomonas aeruginosa = assay: Antibacterial activity against Pseudomonas aeruginosa […] assessed as inhibition of bacterial growth incubated for 24 hrs by CLSI based broth microdilution method; type: functional
Escherichia coli [2] = assay: Antibacterial activity against Escherichia coli ATCC 25922 assessed as inhibition of bacterial growth incubated for 24 hrs by CLSI based broth microdilution method; type: functional
Staphylococcus aureus [3] = assay: Antibacterial activity against Staphylococcus aureus ATCC 29213 assessed as inhibition of bacterial growth incubated for 24 hrs by CLSI based broth microdilution method; type: functional
Klebsiella pneumoniae = assay: Antibacterial activity against Klebsiella pneumoniae ATCC BAA 1705 assessed as inhibition of bacterial growth incubated for 24 hrs by CLSI based broth microdilution method; type: functional
Cell membrane [4] = assay: Disruption of cell membrane in methicillin resistant Staphylococcus aureus ATCC BAA 1556 assessed as increase in PI fluorescence intensity at MIC measured after 1 hrs by PI staining based flow cytometric analysis; type: subcellular
In short: (§1)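 Mid-log cells grown in Mueller Hinton broth, washed in 10 mM Tris pH 7.4, 10^7 CFU/mL, treated at MIC and 4× MIC for 1 h. Pelleted, washed, PI-stained for 15 min at 37 °C in the dark, then counted by flow cytometry for % PI-positive cells. PBS-treated cells as negative control, 10% Triton X-100 as positive control. Run in triplicate; two-tailed unpaired t-test.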

Cell membrane [5] = assay: Disruption of cell membrane in Escherichia coli ATCC BAA-2452 assessed as increase in PI fluorescence intensity at MIC measured after 1 hrs by PI staining based flow cytometric analysis; type: subcellular
In short: (§2)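 Mid-log E. coli ATCC BAA-2452 grown in Mueller Hinton broth, washed thrice and resuspended at 10^7 CFU/mL in 10 mM Tris pH 7.4. […] Controls: PBS (negative) and 10% Triton X-100 (positive). Triplicate; two-tailed unpaired t-test.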

Cell membrane [6] = assay: Disruption of cell membrane in Escherichia coli ATCC BAA-2452 assessed as increase in PI fluorescence intensity at 4 times of MIC measured after 1 hrs by PI staining based flow cytometric analysis; type: subcellular; in short: as §2
Cell membrane [7] = assay: Disruption of cell membrane in methicillin resistant Staphylococcus aureus ATCC BAA 1556 assessed as increase in PI fluorescence intensity at 4 times of MIC measured after 1 hrs by PI staining based flow cytometric analysis; in short: as §1
Escherichia coli [8] = assay: Antibacterial activity against Escherichia coli ATCC 25922 assessed as fold increase in MIC incubated for 24 hrs in presence of Na+ ions by CLSI based broth microdilution method; type: functional
In short: (§3)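 E. coli MICs by CLSI broth microdilution in cation-adjusted Mueller Hinton broth. […] Inoculum was 10^6 CFU/mL with 2-fold serial peptide dilutions, incubated 24 h at 37 °C. MIC is the lowest concentration inhibiting growth. Three independent assays, each in triplicate.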

Staphylococcus aureus [9] = assay: Antibacterial activity against methicillin resistant Staphylococcus aureus ATCC BAA 1556 assessed as fold increase in MIC incubated for 24 hrs in presence of Na+ ions by CLSI based broth microdilution method; type: functional
In short: (§4)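 CLSI broth microdilution. Overnight cultures diluted in cation-adjusted Mueller Hinton broth to 10^6 CFU/mL, mixed 1:1 with 2-fold serial peptide dilutions, 24 h at 37 °C. […] MIC is the lowest concentration inhibiting growth. Three independent assays in triplicate.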

Escherichia coli [10] = assay: Antibacterial activity against Escherichia coli ATCC 25922 assessed as fold increase in MIC incubated for 24 hrs in presence of Mg2+ ions by CLSI based broth microdilution method; type: functional; in short: as §3
Staphylococcus aureus [11] = assay: Antibacterial activity against methicillin resistant Staphylococcus aureus ATCC BAA 1556 assessed as fold increase in MIC incubated for 24 hrs in presence of Ca2+ ions by CLSI based broth microdilution method; type: functional; in short: as §4
Escherichia coli [12] = assay: Antibacterial activity against Escherichia coli ATCC 25922 assessed as fold increase in MIC incubated for 24 hrs in presence of K+ ions by CLSI based broth microdilution method; type: functional; in short: as §3
Escherichia coli [13] = assay: Antibacterial activity against Escherichia coli ATCC 25922 assessed as fold increase in MIC incubated for 24 hrs in presence of NH4+ ions by CLSI based broth microdilution method; type: functional; in short: as §3
Staphylococcus aureus [14] = assay: Antibacterial activity against methicillin resistant Staphylococcus aureus ATCC BAA 1556 assessed as fold increase in MIC incubated for 24 hrs in presence of K+ ions by CLSI based broth microdilution method; type: functional; in short: as §4
Staphylococcus aureus [15] = assay: Antibacterial activity against methicillin resistant Staphylococcus aureus ATCC BAA 1556 assessed as fold increase in MIC incubated for 24 hrs in presence of Mg2+ ions by CLSI based broth microdilution method; type: functional; in short: as §4
Staphylococcus aureus [16] = assay: Antibacterial activity against methicillin resistant Staphylococcus aureus ATCC BAA 1556 assessed as fold increase in MIC incubated for 24 hrs in presence of NH4+ ions by CLSI based broth microdilution method; type: functional; in short: as §4
Escherichia coli [17] = assay: Antibacterial activity against Escherichia coli ATCC 25922 assessed as fold increase in MIC incubated for 24 hrs in presence of Ca2+ ions by CLSI based broth microdilution method; type: functional; in short: as §3

Row | Molecule | MIC (Staphylococcus aureus [1]) | MIC (Pseudomonas aeruginosa) | MIC (Escherichia coli [2]) | MIC (Staphylococcus aureus [3]) | MIC (Klebsiella pneumoniae; read-out: MIC) | also measured
1 | H-RWARRWWR-NH2 | > 100 µg/mL and > 78.7 µM | > 100 µg/mL | > 100 µg/mL and > 78.7 µM | > 100 µg/mL and > 78.7 µM | > 100 µg/mL | –
2 | H-RWWRAAWRR-NH2 | > 100 µg/mL and > 74.5 µM | > 100 µg/mL | > 100 µg/mL and > 74.5 µM | > 100 µg/mL and > 74.5 µM | > 100 µg/mL | –
3 | H-RWIRRWIRWWR-NH2 | – | – | 100 µg/mL | – | 100 µg/mL | MIC (Klebsiella pneumoniae): 56.5 µM
4 | H-RAWRRWWRA-NH2 | > 100 µg/mL and > 74.5 µM | > 100 µg/mL | > 100 µg/mL and > 74.5 µM | > 100 µg/mL and > 74.5 µM | > 100 µg/mL | –
5 | H-RWRRWWR-NH2 | 100 µg/mL | > 100 µg/mL | > 100 µg/mL and > 83.3 µM | 100 µg/mL | > 100 µg/mL | –
6 | CC[C@H](C)CCCCC(=O)N[C@@H](CCN)C(=O)N[C@H](C(=O)N[C@@H](CCN)C(=O)N[C@H]1CCNC(=O)[C@H]([C@@H](C)O)NC(=O)[C@H](CCN)NC(=O)[C@H](CCN)NC(=O)[C@H](CC(C)C)NC(=O)[C@@H](Cc2ccccc2)NC(=O)[C@@H](CCN)NC1=O)[C@@H](C)O (X1-[Dab]T[Dab][Dab][dDab][dF]L[Dab][Dab]T; lactam 4-C) | – | – | – | – | – | Activity (Cell membrane [4]): inactive; Activity (Cell membrane [5]): inactive; Activity (Cell membrane [6]): inactive; Activity (Cell membrane [7]): inactive
7 | H-RWARRWWRA-NH2 | > 100 µg/mL and > 74.5 µM | > 100 µg/mL | > 100 µg/mL and > 74.5 µM | > 100 µg/mL and > 74.5 µM | > 100 µg/mL | –
8 | H-RAARRWARWWR-NH2 | 100 µg/mL | > 100 µg/mL | > 100 µg/mL and > 63.7 µM | 100 µg/mL | > 100 µg/mL | –
9 | H-RWWRRWAR-NH2 | > 100 µg/mL and > 78.7 µM | > 100 µg/mL | > 100 µg/mL and > 78.7 µM | > 100 µg/mL and > 78.7 µM | > 100 µg/mL | –
10 | H-RAWRRWWARA-NH2 | > 100 µg/mL and > 70.7 µM | > 100 µg/mL | > 100 µg/mL and > 70.7 µM | > 100 µg/mL and > 70.7 µM | > 100 µg/mL | –
11 | Ac-KWAKKWAKWWKK-NH2 | 100 µg/mL | 100 µg/mL | 100 µg/mL | – | 100 µg/mL | –
12 | H-RWWRRAWRAA-NH2 | > 100 µg/mL and > 70.7 µM | > 100 µg/mL | > 100 µg/mL and > 70.7 µM | > 100 µg/mL and > 70.7 µM | > 100 µg/mL | –
13 | H-RRWWRRW-NH2 | 100 µg/mL | > 100 µg/mL | > 100 µg/mL and > 83.3 µM | – | > 100 µg/mL | –
14 | H-RWIRRWIRWWRR-NH2 | – | – | – | – | 12.5 µg/mL | fold change (FC) (Escherichia coli [8]): 2; fold change (FC) (Staphylococcus aureus [9]): 2; fold change (FC) (Escherichia coli [10]): 2; fold change (FC) (Staphylococcus aureus [11]): 2; fold change (FC) (Escherichia coli [12]): 2; fold change (FC) (Escherichia coli [13]): 2; fold change (FC) (Staphylococcus aureus [14]): 2; fold change (FC) (Staphylococcus aureus [15]): 2; fold change (FC) (Staphylococcus aureus [16]): 2; fold change (FC) (Escherichia coli [17]): 2
15 | H-RWWRRAWRA-NH2 | > 100 µg/mL and > 74.5 µM | > 100 µg/mL | > 100 µg/mL and > 74.5 µM | > 100 µg/mL and > 74.5 µM | > 100 µg/mL | –
16 | Ac-RWIRRWIRWWR-NH2 | – | – | 100 µg/mL | – | 100 µg/mL | –
17 | H-RAWRRAWRAW-NH2 | > 100 µg/mL and > 70.7 µM | > 100 µg/mL | > 100 µg/mL and > 70.7 µM | > 100 µg/mL and > 70.7 µM | > 100 µg/mL | –
